The nature of the data set: Toxicity liver stage against HepG2, at 10uM. The format is cell-based. Details: test concentration 10 uM, cell line HepG2-A16-CD81EGFP. Particulars: human, HepG2-A16-CD81EGFP cells; read-out: INHIBITION
The essentials:
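Uninfected HepG2-A16-CD81EGFP cells, 3 × 10^3 per well, 1536-well, plated on prespotted compound at 10 μM final, parasite-free screening media added to match infected plates; puromycin 10 μM positive, DMSO 0.5% negative; run in parallel with 48 h PbLuc assay at 37 °C, 5% CO2; viability by CellTiter-Glo luminescence, normalized to controls.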
In the case of `CN(C)Cc1cc(CC2(NCc3ccccc3Cl)COC2)no1`, the cytotoxicity at 10 µM was 4.14%.

`CS(=O)(=O)NC[C@H]1Cn2c(-c3ccccc3)cnc2CO1`: the cytotoxicity at 10 µM is -2.96%.

On to `COCCn1c(-c2cccc(OC)c2)cnc1NC(=O)NCC(C)C`, for which the cytotoxicity at 10 µM amounted to 11.4%.

For `CN(CCC#N)C(=O)C(C)(C)Oc1ccc(C(N)=O)cc1`, the cytotoxicity at 10 µM is 0.676%.

Take `COc1ccc2c3c1CN(C(=O)N(C)C)CC3=CC(C)(C)CO2`: the cytotoxicity at 10 µM was found to be 5.21%.

As for `Cn1cc(-c2nnc3sc(C4CCC4)nn23)cn1`, the cytotoxicity at 10 µM was -13%.

Regarding `CSCCC(Nc1nc(C)cc(C)n1)C(=O)NCC1CCOCC1` (configuration not stated), the cytotoxicity at 10 µM is -3.45%.

`COCCN(Cc1ccoc1)C(=O)c1ccc(Cl)s1`: the cytotoxicity at 10 µM worked out at 12.3%.

In the case of `COCCN(Cc1ccoc1)S(=O)(=O)c1ccc(OC)c(Cl)c1`, the cytotoxicity at 10 µM is 6.27%.

`Cn1cnc(S(=O)(=O)NCC(O)c2ccc3c(c2)CCO3)c1` (configuration not stated): the cytotoxicity at 10 µM is -6.28%.

Regarding `Cn1cnc(S(=O)(=O)NCCC(O)c2ccc3c(c2)OCO3)c1` (configuration not stated), the cytotoxicity at 10 µM was -8.71%.

Consider `N#Cc1ccccc1Cn1cncn1`, for which the cytotoxicity at 10 µM was 13.1%.

Regarding `Cc1ccc(C(=O)N2C[C@H](OCc3cccnc3)[C@H]3COC[C@H]32)cn1`, the cytotoxicity at 10 µM was -1.52%.

On to `O=C1CC(c2cccs2)c2sc(C(=O)O)c(-c3ccccc3)c2N1` (configuration not stated), for which the cytotoxicity at 10 µM is -1.66%.

Take `Cn1cc(I)c(C(=O)NC2CCCCC2)n1`: the cytotoxicity at 10 µM stood at 18.1%.

As to `O=C(c1ccc(F)c(F)c1)N1CCCSCC1CN1CCCC1` (configuration not stated), the cytotoxicity at 10 µM is -0.524%.

For the compound `CC1CCc2nc(O)c(C(=O)NCCN(C)C)cc2C1` (configuration not stated), the cytotoxicity at 10 µM is -13.8%.

As to `CCOCCCNc1cc(C)nn2cnnc12`, the cytotoxicity at 10 µM turned out to be 2.21%.

In the case of `CCn1ncc(CNc2[nH]cnc3nncc2-3)c1C`, the cytotoxicity at 10 µM worked out at 2.76%.

Consider `FC(F)(F)c1cc(-c2cccs2)nc(N2CCN3CCCC3C2)n1` (configuration not stated), for which the cytotoxicity at 10 µM is 10.7%.

With `CC(C)(C(=O)N[C@@H]1CCC[C@@H](O)[C@@H]1O)c1cccc(F)c1`, the cytotoxicity at 10 µM was 4.79%.

For `Cc1cnn(CC(C)NCc2cc(C#N)ccc2F)c1` (configuration not stated), the cytotoxicity at 10 µM was 0.224%.

Regarding `CC(C)CC(C)(CNC(=O)c1cnccn1)NC(=O)c1cnccn1` (configuration not stated), the cytotoxicity at 10 µM is -2.71%.

For `CS(=O)(=O)CCn1ccc(NC(=O)Cc2ccccc2Cl)n1`, the cytotoxicity at 10 µM came to 13.6%.

As to `CCc1nc(C)c(C(C)N(C)CCOC)s1` (configuration not stated), the cytotoxicity at 10 µM is -6.35%.

As for `CN(C)c1ccccc1CN1CCC(N2CCCC2=O)CC1`, the cytotoxicity at 10 µM is 5.02%.

`CC(=O)Nc1ccc(CNc2cccc(OCCF)c2)cc1`: the cytotoxicity at 10 µM is -5.35%.

For the compound `Cc1nc(C)n(CC2CCCN2CC(=O)Nc2ccncc2)n1` (configuration not stated), the cytotoxicity at 10 µM is -1.73%.

Take `CN(Cc1ccccc1)CC(C)(C)NC(=O)c1cnns1`: the cytotoxicity at 10 µM is -3.67%.

On to `Cc1nc(CNC(=O)NC2CCN(c3ncccc3Cl)C2)no1` (configuration not stated), for which the cytotoxicity at 10 µM turned out to be 11.9%.

For `COc1cccc(NC(=O)N(CCC(F)(F)F)C[C@H](O)CO)c1`, the cytotoxicity at 10 µM was -9.48%.

Turning to `COCCn1ccc(NC(=O)Nc2cccnc2)n1`, the cytotoxicity at 10 µM was -12.3%.

Regarding `COc1ccc(CCN2CCN(C(=O)c3scnc3C)CC2)cc1`, the cytotoxicity at 10 µM was -8.31%.

In the case of `Cc1noc(C)c1CN1CCC2(CC1)NC(=O)CC2c1ccncc1` (configuration not stated), the cytotoxicity at 10 µM is 0.635%.

Regarding `Cc1ccccc1[C@@H]1CN(Cc2nc3ncccn3n2)C[C@H]1C(=O)O`, the cytotoxicity at 10 µM is -6.55%.

On to `CCCNc1ncc(CN2CCN(C)C(=O)C2C)cn1` (configuration not stated), for which the cytotoxicity at 10 µM is 12.9%.

As to `Cc1cc(-c2cc(S(=O)(=O)N3C[C@H](C4CC4)[C@@H](N)C3)c(C)s2)[nH]n1`, the cytotoxicity at 10 µM came out at 2.47%.

As for `Cc1cc(C)nc(N2CCC(C(=O)O)(n3ccc(C(C)(C)C)n3)CC2)n1`, the cytotoxicity at 10 µM is -5.6%.

As for `FC(F)(F)CCc1ccnc(N2CCN(Cc3ccccn3)CC2)n1`, the cytotoxicity at 10 µM was -27%.

Regarding `CN1CCC(c2nnc(CN3CCCCC3)n2C)CC1`, the cytotoxicity at 10 µM came to 16.4%.

With `COc1ccc(F)cc1NC(=O)NCC1(C)COC1`, the cytotoxicity at 10 µM is 6.26%.

Turning to `N#Cc1cccc(CN2C(=O)C3(CCNCC3)Nc3ccccc32)c1`, the cytotoxicity at 10 µM is 0.529%.

With `COc1cccn(CC(=O)N(C)CCCOc2c(C)cccc2C)c1=O`, the cytotoxicity at 10 µM was 5.27%.

Take `O=C(N[C@@H]1CCNC[C@H]1O)c1ccc(F)c(F)c1`: the cytotoxicity at 10 µM amounted to 5.79%.

On to `CCC(CO)N(Cc1ccco1)Cc1c(C)nn(C)c1Cl` (configuration not stated), for which the cytotoxicity at 10 µM stood at 7.4%.

With `Cc1nc(C)c(C)c(N2CCC(O)(c3ccc(F)cc3)CC2)n1`, the cytotoxicity at 10 µM is -6.08%.

`Cc1nn(C)c(Oc2ccc(Cl)cc2)c1CN1CC[C@H](CO)[C@@H](O)C1`: the cytotoxicity at 10 µM is -10.5%.

With `CCN(Cc1cc(Cl)c(O)c(OC)c1)Cc1nc(COC)no1`, the cytotoxicity at 10 µM amounted to 1.29%.

As for `CC(C)(C)c1ncc(S(C)(=O)=O)c(C2CCCNC2)n1` (configuration not stated), the cytotoxicity at 10 µM was -12.7%.

Take `COc1cccc2ccc(CN3CCN(c4ccncc4)CC3)nc12`: the cytotoxicity at 10 µM is -1.36%.

With `CN1CCN(C(=O)N2CCCC(c3nccn3CC3CCC3)C2)CC1` (configuration not stated), the cytotoxicity at 10 µM was found to be 6.64%.

Turning to `COCC[C@]1(O)CCN(CC(=O)NCc2ccccn2)C[C@H]1C`, the cytotoxicity at 10 µM is 7.8%.

For the compound `COCCN(C)Cc1cc(Cl)ccc1OCC(O)CN1CCCCCC1` (configuration not stated), the cytotoxicity at 10 µM was 1.76%.

In the case of `OCc1ccc(CN2CCC(n3cc(-c4ccsc4)nn3)CC2)o1`, the cytotoxicity at 10 µM came to 6.77%.

As for `Cc1nc2sccn2c1C(=O)N1CCn2nc(C(=O)NC3CC3)cc2C1`, the cytotoxicity at 10 µM is 9.63%.

`CN1CCC(N(CCc2ccccc2)C(=O)c2ccc(CO)cc2)CC1`: the cytotoxicity at 10 µM worked out at 1.63%.

Turning to `COc1ccccc1OC1(C(=O)O)CCN(c2cc(C)nc(C)c2)CC1`, the cytotoxicity at 10 µM worked out at 2.65%.

Take `O=C(NC(CO)CO)c1coc(COc2cccc(F)c2)n1`: the cytotoxicity at 10 µM was 12.5%.

As to `COc1ccc(C(=O)C2CCCN(CCCn3cccn3)C2)c(OC)c1` (configuration not stated), the cytotoxicity at 10 µM was -12.2%.

With `CCn1nc2c(cc1=O)CN(Cc1nnc(C3CC3)o1)CC2`, the cytotoxicity at 10 µM was -16.2%.

As for `Cn1nc2c(cc1=O)CN(Cc1nc(C3CC3)no1)CC2`, the cytotoxicity at 10 µM is -10.8%.

Consider `CN(C)CC1CN(Cc2coc(-c3ccccc3Cl)n2)CCO1` (configuration not stated), for which the cytotoxicity at 10 µM was -1.15%.

Take `O=C(c1cnc(C2CC2)s1)N1CCCCC1Cn1cccn1` (configuration not stated): the cytotoxicity at 10 µM was found to be 2.43%.

With `COc1ccc(C)cc1CN1CCCC1Cn1nc(C)nc1C` (configuration not stated), the cytotoxicity at 10 µM came to 6.57%.

Turning to `CNC(=O)[C@@H](CC(C)C)N1CCC[C@H]1C(=O)N(C)Cc1ccccc1`, the cytotoxicity at 10 µM was 6.14%.

As to `CN(C)C(=O)CN1C[C@H]2CN(Cc3cccc(F)c3)C(=O)[C@H]2C1`, the cytotoxicity at 10 µM is -79.5%.

With `O=C(c1ccco1)N1C[C@H]2CCCN(CC3CC3)[C@H]2C1`, the cytotoxicity at 10 µM came to 2.36%.

In the case of `Cn1nccc1C(=O)N1CC[C@]2(C[C@H](OCc3ccccn3)CO2)C1`, the cytotoxicity at 10 µM was -80.6%.

Regarding `COCC1CN(Cc2cnn(C)c2)Cc2nn(C)cc21` (configuration not stated), the cytotoxicity at 10 µM is -82.8%.

As for `O=C(c1ccsc1)N1CCC2(CC1)COCCN(Cc1ccncc1)C2`, the cytotoxicity at 10 µM is -89.6%.

Turning to `COCCN(C)C1COC2(CCN(Cc3ccccn3)CC2)C1` (configuration not stated), the cytotoxicity at 10 µM is -73.4%.

For `O=C1CO[C@@H]2CN(C3CCOCC3)C[C@H]2N1Cc1cccc(F)c1`, the cytotoxicity at 10 µM is -77%.

The record behind these values is ChEMBL document CHEMBL4513216, “Probing the Open Global Health Chemical Diversity Library for Multistage-Active Starting Points for Next-Generation Antimalarials” (ACS Infect Dis, 2020).
